Measurements taken from ChEMBL document CHEMBL2380219, “Physalin A induces apoptotic cell death and protective autophagy in HT1080 human fibrosarcoma cells” (J Nat Prod, 2013).
Active and inactive are the calls of the source.

Key:
HT-1080 [1] = experiment: Induction of apoptosis in human HT1080 cells expressing beclin 1 siRNA assessed as suppression of LC31to LC32 conversion at 10 uM after 24 hrs by Western blotting analysis relative to control; type: functional, cell-based
Summary of the method: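 Beclin 1 or nonspecific siRNA transfected into HT1080 cells (5 × 10^5 seeded a day earlier; transfection mixture for 7 h at 37 °C, then normal medium, 24 h before harvest). Cells then got 10 μM for 24 h. Adherent plus floating cells lysed in Hepes pH 7.4/Triton buffer at 4 °C for 60 min. Equal protein on 12% SDS-PAGE, nitrocellulose, ECL. Bands normalized to β-actin, n = 3.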

HT-1080 [2] = experiment: Induction of apoptosis in human HT1080 cells assessed as increase in PARP cleavage at 10 uM pretreated with rapamycin for 1 hr prior to compound addition measured after 24 hrs by Western blotting analysis; type: functional, cell-based
Summary of the method: (§1)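 HT1080 cells pretreated 1 h with 1 mM 3MA or 1 nM rapamycin, then co-incubated with 10 μM for 24 h. Adherent and floating cells lysed in Hepes pH 7.4/Triton buffer. 12% SDS-PAGE, nitrocellulose, antibodies against Fas, FADD, caspase-8, caspase-3, PARP and ICAD, ECL detection. Densities normalized to β-actin; n = 3.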

HT-1080 [3] = experiment: Induction of apoptosis in human HT1080 cells assessed as increase in PARP cleavage at 10 uM pretreated with 3MA for 1 hr prior to compound addition measured after 24 hrs by Western blotting analysis; type: functional, cell-based; summary of the method: as §1
HT-1080 [4] = experiment: Induction of apoptosis in human HT1080 cells assessed as increase in procaspase-3 cleavage at 10 uM pretreated with 3MA for 1 hr prior to compound addition measured after 24 hrs by Western blotting analysis; type: functional, cell-based; summary of the method: as §1
HT-1080 [5] = experiment: Induction of apoptosis in human HT1080 cells assessed as upregulation of FAS protein expression at 10 uM pretreated with rapamycin for 1 hr prior to compound addition measured after 24 hrs by Western blotting analysis; type: functional, cell-based; summary of the method: as §1
HT-1080 [6] = experiment: Induction of autophagy in human HT1080 cells assessed as conversion from LC31to LC32 at 10 uM pretreated with 3MA for 1 hr prior to compound addition measured after 24 hrs by Western blotting analysis; type: functional, cell-based
Summary of the method: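 HT1080 cells pretreated 1 h with 1 mM 3MA or 1 nM rapamycin, then 10 μM added for 24 h. Adherent and floating cells lysed in Hepes pH 7.4/Triton buffer. Equal protein on 12% SDS-PAGE and nitrocellulose, probed for beclin 1 and LC3, ECL detection. Normalized to β-actin, n = 3.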

HT-1080 [7] = experiment: Induction of apoptosis in human HT1080 cells assessed as increase in apoptotic ratio at 10 uM pretreated with 3MA for 1 hr prior to compound addition measured after 24 hrs by propidium iodide staining-based FACS flow cytometric analysis; type: functional, cell-based
HT-1080 [8] = experiment: Induction of autophagy in human HT1080 cells assessed as increase in autophagy ratio at 10 uM pretreated with 3MA for 1 hr prior to compound addition measured after 24 hrs by MDC staining-based FACS flow cytometric analysis; type: functional, cell-based
Summary of the method: (§2)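 HT1080 cells seeded at 3 × 10^5 per flask and grown 24 h. Pretreated 1 h with 1 mM 3MA or 1 nM rapamycin, then 10 μM for 24 h. Collected cells stained with 0.05 mM MDC at 37 °C for 1 h. MDC-positive ratio measured by flow cytometry, n = 3, mean ± SD.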

HT-1080 [9] = experiment: Induction of autophagy in human HT1080 cells assessed as autophagic vacuole formation at 10 uM pretreated with 3MA for 1 hr prior to compound addition measured after 24 hrs by MDC staining-based FACS flow cytometric analysis; type: functional, cell-based; summary of the method: as §2
HT-1080 [10] = experiment: Cytotoxicity against human HT1080 cells assessed as growth inhibition at 10 uM pretreated with 3MA for 1 hr prior to compound addition measured after 24 hrs by MTT assay; type: functional, cell-based
Summary of the method: (§3)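 HT1080 seeded 0.8 × 10^4 cells/well. MTT 2 h at 37 °C, formazan in DMSO, A492 read. Inhibition % calculated against untreated and blank wells.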

HT-1080 [11] = experiment: Induction of autophagy in human HT1080 cells at 10 uM by MDC staining-based FACS flow cytometric analysis; type: functional, cell-based; details: TDE = time-dependent effect
Summary of the method: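 HT1080 cells (3 × 10^5 per flask, grown 24 h) exposed to 10 μM for 12, 24 and 36 h. Cells collected and stained with 0.05 mM MDC at 37 °C for 1 h. MDC-positive ratio measured by flow cytometry, n = 3.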

HT-1080 [12] = experiment: Induction of apoptosis in human HT1080 cells assessed as appearance of cleaved procaspase-9 at 10 uM after 6 to 24 hrs by Western blotting analysis; type: functional, cell-based
Summary of the method: (§4)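 HT1080 cells treated with 10 μM for 6, 12, 18 and 24 h. Adherent and floating cells lysed 60 min at 4 °C in Hepes pH 7.4/1% Triton X-100 buffer with phosphatase and protease inhibitors. Equal protein run on 12% SDS-PAGE, transferred to nitrocellulose, probed with specific antibodies, HRP/ECL detection. Band density normalized to β-actin; n = 3.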

HT-1080 [13] = experiment: Induction of apoptosis in human HT1080 cells assessed as downregulation of ICAD at 10 uM after 6 to 24 hrs by Western blotting analysis; type: functional, cell-based; summary of the method: as §4
HT-1080 [14] = experiment: Induction of apoptosis in human HT1080 cells assessed as procaspase-3 cleavage at 10 uM by Western blotting analysis; type: functional, cell-based; details: TDE = time-dependent effect
HT-1080 [15] = experiment: Induction of apoptosis in human HT1080 cells assessed as increase in FADD protein expression at 10 uM after 6 to 24 hrs by Western blotting analysis; type: functional, cell-based; summary of the method: as §4
HT-1080 [16] = experiment: Cytotoxicity against human HT1080 cells assessed as growth inhibition at 10 uM pretreated with z-LEHD-FMK for 1 hr prior to compound addition measured after 24 hrs by MTT assay; type: functional, cell-based; summary of the method: as §3
HT-1080 [17] = experiment: Induction of apoptosis in human HT1080 cells assessed as appearance of membrane blebbing at 10 uM after 24 hrs by acridine orange staining-based fluorescence microscopic analysis; type: functional, cell-based
Summary of the method: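 HT1080 cells, 2 × 10^4/well, cultured 24 h, then exposed to 10 μM for 24 h. Stained with acridine orange 20 μg/mL for 15 min in the dark and examined by fluorescence microscopy at 200×.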

PBMC = experiment: Cytotoxicity against human PBMC at 10 to 80 uM after 24 to 48 hrs by MTT assay; type: cell-based
Summary of the method: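 PBMC from fresh blood of three healthy male donors. Blood diluted 1:3 in PBS, layered on Ficoll-Hypaque (1.077 g/mL), spun 900g 30 min. Band washed 400g 10 min, cells resuspended in complete RPMI-1640 in 96-well plates. Treated with 0, 10, 20, 40 or 80 μM for 24 and 48 h, then MTT. Means ± SD of three independent experiments.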

MCF7 = experiment: Cytotoxicity against human MCF7 cells assessed as growth inhibition after 24 hrs by MTT assay; type: functional, cell-based
Summary of the method: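 Seeded 0.8 × 10^4 cells/well, cultured 24 h, then exposed to 0, 10, 20, 40 or 80 μM for 24 h (DMSO <0.05%) in RPMI 1640 or MEM with 10% FBS. Adherent lines rinsed with PBS, given MTT 2 h at 37 °C. Suspension lines (U937, HL60) given MTT 2 h, then centrifuged. Formazan dissolved in DMSO, A492 read. Inhibition % = (control − sample)/(control − blank) × 100.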

C=C1C(=O)O[C@@H]2C[C@@]1(C)[C@@H]1C(=O)[C@]3(O)O[C@]14[C@@]2(C)OC(=O)[C@@]4(O)CC[C@H]1[C@H]3[C@H](O)C=C2CC=CC(=O)[C@@]21C [PHYSALIN A]
Non-toxic: Activity (PBMC)
inactive: Activity (HT-1080 [2]) | Activity (HT-1080 [5]) | Activity (HT-1080 [6]) | Activity (HT-1080 [8]) | Activity (HT-1080 [9]) | Activity (HT-1080 [12]) | growth inhibition (GI) (HT-1080 [16])
active: Activity (HT-1080 [1]) | Activity (HT-1080 [3]) | Activity (HT-1080 [4]) | Activity (HT-1080 [7]) | growth inhibition (GI) (HT-1080 [10]) | Activity (HT-1080 [11]) tde | Activity (HT-1080 [13]) | Activity (HT-1080 [14]) tde | Activity (HT-1080 [15]) | Activity (HT-1080 [17]) | growth inhibition (GI) (MCF7) Dose-dependent effect
